Data from ChEMBL document CHEMBL1125488, “Synthesis of the acridone alkaloids glyfoline and congeners. Structure-activity relationship studies of cytotoxic acridones” (J Med Chem, 1992).
pIC50: −log10 of the molar value. Where “and” joins values, the source holds several entries; their conditions need not be identical. Equal values may be shown once.

Tested on: HL-60
Experiment: Ability to inhibit human leukemic HL-60 cell growth in culture
Type: functional, cell-based
Summary of the method: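 HL-60 cells seeded at 1.5 × 10^5/mL in RPMI 1640 and exposed to compound at 0.0025–0.05 mg/mL (in 0.1% DMSO). Incubation was 72 h at 37 °C under humidified 5% CO2. Viable cells were counted by trypan blue exclusion on a hemocytometer. IC50 was the median-effect concentration, taken from a median-effect plot of fractional inhibition over three to five dose-effect levels.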

pIC50 (Homo sapiens, HL-60)	pIC50 (hl-60)	Compound
4.94	–	COc1c(OC)c(OC)c2c(c1O)c(=O)c1ccc(N)cc1n2C
4.21	–	CCN(CC)CCn1c2c(OC)c(O)ccc2c(=O)c2c(O)c(OC)c(OC)c(OC)c21
< 4.00	–	COc1c(OC)c(O)c2c(O)c3ccc(O)c(OC)c3nc2c1OC
4.63	–	COc1ccc2c(=O)c3c(OC)c(OC)c(OC)c(OC)c3n(C)c2c1OC
4.35	–	COc1c(OC)c(OC)c2c(c1O)c(=O)c1cc(N)ccc1n2C
5.03	–	COc1c(OC)c(OC)c2c(c1O)c(=O)c1ccc(N(C)C)cc1n2C
< 4.00	–	COc1c(OC)c(OC)c2c(c1O)c(=O)c1ccc([N+](=O)[O-])cc1n2C
5.47	–	COc1ccc2c(=O)c3c(O)c(OC)c(OC)c(OC)c3n(C)c2c1OC
–	4.04 and 4.63	COc1c(OC)c(OC)c2c(c1OC)c(=O)c1ccc(O)c(OC)c1n2C
5.66	–	COc1c(OC)c(OC)c2c(c1O)c(=O)c1ccc(O)c(OC)c1n2C [GLYFOLINE]
4.89	–	COc1c(OC)c(OC)c2c(c1O)c(=O)c1cccc(OC)c1n2C
< 4.00	–	COc1c(OC)c(OC)c2c(c1O)c(=O)c1cc([N+](=O)[O-])ccc1n2C
4.97	–	CNc1ccc2c(=O)c3c(O)c(OC)c(OC)c(OC)c3n(C)c2c1

Compound	pIC50 (Homo sapiens, HL-60)	pIC50 (hl-60)
COc1cc2c(c3c1c(=O)c1ccccc1n3C)C=CC(C)(C)O2 [ACRONINE]	4.58	–
